# Measured values as given in ChEMBL document CHEMBL3758106, “Antitumor Activity of Americanin A Isolated from the Seeds of Phytolacca americana by Regulating the ATM/ATR Signaling Pathway and the Skp2-p27 Axis in Human Colon Cancer Cells” (J Nat Prod, 2015).
# Calls of active or inactive are those of the source. No cut-off for these calls is given here.
# What was measured:
# HCT-116 [1] = test: Induction of reactive oxygen species in human HCT116 cells at 30 uM after 48 hrs by DCFH-DA staining-based flow cytometric analysis in presence of NAC (reference value: 5.1%); type: functional
# Outline: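 HCT116 cells seeded overnight, then exposed to test compounds, alone or with NAC, for 48 h in complete medium. Loaded with 20 μM DCFH-DA for 30 min; intracellular ROS in 20 000 cells per group read by flow cytometry as histograms.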
# [2] = Decrease in phosphorylated p27 expression at Thr187 in human HCT116 cells after 24 hrs by western blot analysis; type: functional, cell-based; details: HCT-116
# Outline: (§1)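 HCT116 cells exposed 24 h in complete medium; lysed in RIPA buffer (pH 8.0), protein by BCA, equal loads run on 8–13% SDS-PAGE, PVDF transfer, blocked in 5% BSA/TBST, primary antibodies overnight at 4 °C, HRP secondaries 2 h RT, ECL detection; β-actin as loading control.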
# A549 = test: Antiproliferative activity against human A549 cells after 24 to 72 hrs by SRB assay; type: functional, cell-based
# Outline: (§2)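 Cells grown in 96-well plates (RPMI 1640; MRC-5 in MEM, 10% FBS, antibiotics) with compound […]; fixed in 10% TCA 30 min at 4 °C, stained 0.4% SRB in 1% acetic acid 1 h, dye dissolved in 10 mM Tris pH 10.0, A515 read; viability as % of solvent control, IC50 by nonlinear regression; mean of three independent experiments.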
# HCT-116 [3] = test: Induction of cell cycle arrest in human HCT116 cells assessed as accumulation at S phase at 30 uM after 24 hrs by propidium iodide staining-based flow cytometric analysis in presence of RNase A (reference value: 13.4%); type: functional
# [4] = Decrease in Skp1 expression in human HCT116 cells at 7.5 to 30 uM after 24 hrs by western blot analysis; type: functional, cell-based; details: HCT-116; outline: as §1
# HCT-116 [5] = test: Induction of apoptosis in human HCT116 cells assessed as dead cells at 7.5 uM after 48 hrs by annexin V-FITC/propidium iodide staining-based flow cytometric analysis (reference value: 2%); type: functional
# [6] = Decrease in SCF E3 expression in human HCT116 cells at 7.5 to 30 uM after 24 hrs by western blot analysis; type: functional, cell-based; details: HCT-116; outline: as §1
# HCT-116 [7] = test: Induction of cell cycle arrest in human HCT116 cells assessed as accumulation at sub-G1 phase after 24 hrs by propidium iodide staining-based flow cytometric analysis in presence of RNase; type: functional
# HCT-116 [8] = test: Induction of cell cycle arrest in human HCT116 cells assessed as accumulation at sub-G1 phase at 7.5 uM after 24 hrs by propidium iodide staining-based flow cytometric analysis in presence of RNase A (reference value: 1.5%); type: functional
# [9] = Antiproliferative activity against human HCT15 cells after 24 to 72 hrs by SRB assay; type: functional, cell-based; details: HCT-15; outline: as §2
# HCT-116 [10] = test: Induction of apoptosis in human HCT116 cells assessed as late apoptotic cells at 30 uM after 48 hrs by annexin V-FITC/propidium iodide staining-based flow cytometric analysis in presence of NAC (reference value: 7.2%); type: functional
# HCT-116 [11] = test: Increase in p21 expression in human HCT116 cells after 24 hrs by western blot analysis; type: functional, cell-based; outline: as §1
# [12] = Antiproliferative activity against human HCT116 cells assessed as cell viability after 48 hrs by SRB assay; type: functional, cell-based; details: HCT-116, 48 h
# Outline: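 HCT116 cells in 96-well plates exposed 24, 48 or 72 h; TCA fixation, 0.4% SRB staining, dye solubilised in 10 mM Tris pH 10.0, absorbance at 515 nm; viability relative to solvent-treated control.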
# HCT-116 [13] = test: Induction of cell cycle arrest in human HCT116 cells assessed as accumulation at sub-G1 phase at 7.5 uM after 48 hrs by propidium iodide staining-based flow cytometric analysis in presence of RNase A (reference value: 6.5%); type: functional
# HCT-116 [14] = test: Induction of apoptosis in human HCT116 cells assessed as viable cells at 15 uM after 48 hrs by annexin V-FITC/propidium iodide staining-based flow cytometric analysis (reference value: 91.2%); type: functional; details: HCT-116, 48 h, read-out: Activity
# [15] = target: Cullin-1/S-phase kinase-associated protein 1 (Homo sapiens) (UniProt Q13616+P63208); test: Inhibition of Cul-1/Skp1 protein interaction in human HCT116 cells after 24 hrs by immunoprecipitation assay; type: cell-based; details: HCT-116
# Outline: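 Protein measured by Bradford, equal amounts pulled down with anti-Cul-1 antibody on Protein G sepharose at 4 °C. Eluates boiled in Laemmli buffer with 2-mercaptoethanol and probed by Western blot.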
# HCT-116 [16] = test: Increase in p27 expression in human HCT116 cells after 24 hrs by western blot analysis; type: functional, cell-based; outline: as §1
# HCT-116 [17] = test: Induction of apoptosis in human HCT116 cells assessed as decrease in Bcl2 expression at 7.5 to 30 uM after 48 hrs by Western blot analysis; type: functional, cell-based
# Outline: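 HCT116 cells exposed 48 h; Western blot of RIPA lysates (BCA quantification, SDS-PAGE, PVDF, overnight primary antibodies at 4 °C, HRP secondary, ECL).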
# [18] = Downregulation of cyclin B1 expression in human HCT116 cells at 7.5 to 30 uM after 24 hrs by Western blot analysis; type: functional, cell-based; details: HCT-116; outline: as §1
# [19] = Downregulation of phosphorylated ATM expression in human HCT116 cells at 30 uM after 1 hr by Western blot analysis; type: functional, cell-based; details: HCT-116, TDE = time-dependent effect
# Outline: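 HCT116 cells exposed for 1 h in complete medium; RIPA lysates quantified by BCA, equal protein separated on 8–13% SDS-PAGE, transferred to PVDF, probed with primary antibodies overnight at 4 °C and HRP secondaries, chemiluminescence read-out.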
# HCT-116 [20] = test: Induction of apoptosis in human HCT116 cells assessed as dead cells at 30 uM after 48 hrs by annexin V-FITC/propidium iodide staining-based flow cytometric analysis (reference value: 4.2%); type: functional
# Mus musculus = test: Toxicity in nude mouse at 5 to 10 mg/kg, ip administered 3 times per week measured on day 41; type: organism-based; details: in vivo
# Outline: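 Nude mice implanted s.c. in the flank with 2 × 10^6 HCT116 cells. Once tumors reached about 120 mm3, mice were randomized, six per group, to vehicle or compound at 5 or 10 mg/kg ip (200 μL) three times weekly; irinotecan 10 mg/kg ip once weekly as reference. Body weight recorded twice weekly to assess toxicity; study ended day 41.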
# HCT-116 [21] = test: Induction of cell cycle arrest in human HCT116 cells assessed as accumulation at G0/G1 phase at 15 uM after 24 hrs by propidium iodide staining-based flow cytometric analysis in presence of RNase A (reference value: 64.6%); type: functional
# HCT-116 [22] = test: Induction of cell cycle arrest in human HCT116 cells assessed as accumulation at G2/M phase at 30 uM after 24 hrs by propidium iodide staining-based flow cytometric analysis in presence of RNase A (reference value: 20.6%); type: functional
# HCT-116 [23] = test: Increase in Cul-1 expression in human HCT116 cells after 24 hrs by western blot analysis; type: functional, cell-based; outline: as §1
# [24] = Upregulation of ATM expression in human HCT116 cells at 1 hr by Western blot analysis; type: functional, cell-based; details: HCT-116
# Cullin-1/S-phase kinase-associated protein 1 (Homo sapiens), sequence (P63208 whole entry, looked up): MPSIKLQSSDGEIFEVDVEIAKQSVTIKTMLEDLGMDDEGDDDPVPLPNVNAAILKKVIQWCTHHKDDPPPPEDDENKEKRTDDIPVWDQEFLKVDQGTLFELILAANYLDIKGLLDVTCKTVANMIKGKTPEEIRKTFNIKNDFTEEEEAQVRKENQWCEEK
# Cullin-1/S-phase kinase-associated protein 1 (Homo sapiens), sequence (Q13616 whole entry, looked up): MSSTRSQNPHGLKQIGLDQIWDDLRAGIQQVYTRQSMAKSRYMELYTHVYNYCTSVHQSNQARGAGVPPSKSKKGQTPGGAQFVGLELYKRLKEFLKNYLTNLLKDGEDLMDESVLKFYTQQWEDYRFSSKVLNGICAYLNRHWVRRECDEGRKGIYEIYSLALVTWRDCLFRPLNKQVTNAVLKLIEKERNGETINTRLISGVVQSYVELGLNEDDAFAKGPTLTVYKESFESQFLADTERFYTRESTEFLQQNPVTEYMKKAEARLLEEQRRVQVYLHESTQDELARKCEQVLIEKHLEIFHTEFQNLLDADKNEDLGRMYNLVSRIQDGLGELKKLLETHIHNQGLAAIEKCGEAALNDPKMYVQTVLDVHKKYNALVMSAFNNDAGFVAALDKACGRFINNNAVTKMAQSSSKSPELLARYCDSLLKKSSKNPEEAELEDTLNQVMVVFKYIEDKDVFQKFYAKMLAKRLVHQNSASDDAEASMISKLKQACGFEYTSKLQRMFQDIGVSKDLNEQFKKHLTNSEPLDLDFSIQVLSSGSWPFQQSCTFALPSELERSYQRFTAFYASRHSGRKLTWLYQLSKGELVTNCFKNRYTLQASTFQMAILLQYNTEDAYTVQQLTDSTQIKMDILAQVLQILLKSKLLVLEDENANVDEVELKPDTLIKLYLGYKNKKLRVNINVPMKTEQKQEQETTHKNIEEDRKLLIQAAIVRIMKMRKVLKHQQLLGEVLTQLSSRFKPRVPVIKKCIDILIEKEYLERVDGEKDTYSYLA
structure (smiles),measurement,setting,value
O=C/C=C/c1ccc2c(c1)O[C@@H](CO)[C@H](c1ccc(O)c(O)c1)O2 [AMERICANIN A],Activity,HCT-116 [1],9.9%
same,Activity,[2],Active
same,IC50,A549,39.1 µM
same,Activity,HCT-116 [3],18.4%
same,Activity,[4],Active
same,Activity,HCT-116 [5],2%
same,Activity,[6],Active
same,Activity,HCT-116 [7],Dose-dependent effect
same,Activity,HCT-116 [8],1.9%
same,IC50,[9],12.5 µM
same,Activity,HCT-116 [10],18.9%
same,Activity,HCT-116 [11],Dose-dependent effect
same,IC50,[12],9.6 µM
same,Activity,HCT-116 [13],7.6%
same,viability at 15 µM,HCT-116 [14],76.3%
same,inhibition,[15],inactive
same,Activity,HCT-116 [16],Dose-dependent effect
same,Activity,HCT-116 [17],Active
same,Activity,[18],Active
same,Activity,[19],tde
same,Activity,HCT-116 [20],5.1%
same,Activity,Mus musculus,Non-toxic
same,Activity,HCT-116 [21],47.5%
same,Activity,HCT-116 [22],38.9%
same,Activity,HCT-116 [23],Active
same,Activity,[24],Dose-dependent effect
